Residues, ends and D or L forms follow the SMILES beside them. *: point of attachment. X1 = CCC1C(=O)N(S(C)(=O)=O)[C@H]2CCN(*)[C@H]12
Tests used:
[1] = target: T1, Hepatitis C virus serine protease, NS3/NS4A (Hepatitis C virus) (UniProt D2K2A8+A3EZI9); assay: Compound was tested for inhibition of hepatitis C virus NS3/4A protease at 100 uM 2 hr pre-incubation in chromogenic assay; format: protein-complex assay; conditions: Hepacivirus hominis
[2] = target: T1, Hepatitis C virus serine protease, NS3/NS4A (Hepatitis C virus); assay: Inhibitory concentration against hepatitis C virus NS3/4A protease on 18 h pre-incubation in chromogenic assay; format: protein-complex assay; parameters: concentration or dose not given beside the values; conditions: Hepacivirus hominis; concentration not given here
How it was run: (§1)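 Chromogenic read-out with the NS3 protease domain at 0.56 µM and synthetic 18-mer NS4A cofactor peptide at 0.8 µM. Substrate was Ac-E-D-V-V-P-C-pNO2 anilide at 1.5 mM (Km 1.85 mM). Compound was pre-incubated with enzyme for 2, 4 or 18 h before substrate addition.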

[3] = target: T2, Hepatitis C virus serine protease, NS3/NS4A (Hepatitis C virus, UniProt A3EZI9+D2K2A8); assay: Inhibitory concentration against hepatitis C virus NS3/4A protease on 2 hr pre-incubation in chromogenic assay; format: protein-complex assay, Hepacivirus hominis; how it was run: as §1
T2 sequence (D2K2A8 whole entry): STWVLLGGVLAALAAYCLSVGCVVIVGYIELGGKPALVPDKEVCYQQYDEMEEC
T2 sequence (A3EZI9 whole entry): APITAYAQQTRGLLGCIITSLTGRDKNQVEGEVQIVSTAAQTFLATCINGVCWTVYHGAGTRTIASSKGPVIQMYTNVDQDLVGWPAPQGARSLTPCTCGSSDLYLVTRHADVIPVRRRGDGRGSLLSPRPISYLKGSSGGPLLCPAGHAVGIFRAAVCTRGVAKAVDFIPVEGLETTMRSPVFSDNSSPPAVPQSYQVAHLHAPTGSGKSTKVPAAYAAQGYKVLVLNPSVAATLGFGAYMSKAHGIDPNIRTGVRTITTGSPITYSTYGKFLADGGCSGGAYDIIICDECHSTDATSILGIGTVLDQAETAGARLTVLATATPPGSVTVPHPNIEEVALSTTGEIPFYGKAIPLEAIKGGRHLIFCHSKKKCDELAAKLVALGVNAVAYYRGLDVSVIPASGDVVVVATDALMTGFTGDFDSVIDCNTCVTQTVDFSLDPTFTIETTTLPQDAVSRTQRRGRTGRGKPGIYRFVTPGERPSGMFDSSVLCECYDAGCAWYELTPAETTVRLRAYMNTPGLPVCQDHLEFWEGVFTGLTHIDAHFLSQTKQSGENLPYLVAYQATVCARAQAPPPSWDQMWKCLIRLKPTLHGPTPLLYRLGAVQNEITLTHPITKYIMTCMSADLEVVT

[4] = target: T2, Hepatitis C virus serine protease, NS3/NS4A; assay: Inhibitory concentration against hepatitis C virus NS3/4A protease on 4 hr pre-incubation in chromogenic assay; format: protein-complex assay, Hepacivirus hominis; how it was run: as §1
[5] = target: T2, Hepatitis C virus serine protease, NS3/NS4A; assay: Inhibitory concentration against hepatitis C virus NS3/4A protease on 18 hr preincubation in chromogenic assay; format: protein-complex assay, Hepacivirus hominis; how it was run: as §1
[6] = target: T2, Hepatitis C virus serine protease, NS3/NS4A; assay: Inhibitory concentration against hepatitis C virus NS3/4A protease on 4 hr pre-incubation in fluorogenic assay; format: protein-complex assay, Hepacivirus hominis
How it was run: (§2)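 Fluorogenic assay with full-length NS3/4A protein at 20 nM (NS3:4A 1:1). Substrate was Abz-E-D-V-V-P-C-S-M-S-(3-NO2)-Y-H at 25 µM (Km 5 µM). Compound was pre-incubated with enzyme for 4 or 18 h before substrate addition.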

[7] = target: T2, Hepatitis C virus serine protease, NS3/NS4A; assay: Inhibitory concentration against hepatitis C virus NS3/4A protease on 18 h pre-incubation in fluorogenic assay; format: protein-complex assay, Hepacivirus hominis; how it was run: as §2

Structure (SMILES)	inhibition [1] [%]	inhibition [2] [%]	IC50 [3] [µM]	IC50 [4] [µM]	IC50 [5] [µM]	IC50 [6] [µM]	IC50 [7] [µM]
CCC1C(=O)N(S(C)(=O)=O)[C@H]2CCN(C(=O)C(NC(=O)[C@@H](NC(=O)[C@H](CC(=O)O)NC(=O)[C@H](CCC(=O)O)NC(C)=O)C(C)C)C(C)C)[C@H]12 (single isomer, unassigned)	24	85					
CC[C@H]1C(=O)N(S(C)(=O)=O)[C@H]2CCN(C(=O)[C@@H](NC(=O)OC(C)(C)C)C(C)C)[C@H]12				99	28	341	172
CCC1C(=O)N(S(C)(=O)=O)[C@H]2CCN(C(=O)[C@@H]3CCCN3C(=O)[C@@H](NC(=O)[C@H](CC(=O)O)NC(=O)[C@H](CCC(=O)O)NC(C)=O)C(C)C)[C@H]12 (stereo partly specified) (Ac-EDVP-X1)	5	11					
CC[C@@H]1C(=O)N(C(C)=O)[C@H]2CCN(C(=O)[C@@H](NC(=O)OC(C)(C)C)C(C)C)[C@H]12				88	45	193	194
CCC1C(=O)N(S(C)(=O)=O)[C@H]2CCN(C(=O)CNC(=O)[C@@H](NC(=O)[C@H](CC(=O)O)NC(=O)[C@H](CCC(=O)O)NC(C)=O)C(C)C)[C@H]12 (stereo partly specified) (Ac-EDVG-X1)	10	24					

More lines, now with the values ahead:

inhibition [1] [%]	inhibition [2] [%]	IC50 [3] [µM]	IC50 [4] [µM]	IC50 [5] [µM]	IC50 [6] [µM]	IC50 [7] [µM]	Structure (SMILES)
68	94						CCC1C(=O)N(S(C)(=O)=O)[C@H]2CCN(C(=O)[C@@H](NC(=O)[C@@H](NC(=O)[C@H](CC(=O)O)NC(C)=O)C(C)C)C(C)C)[C@H]12 (stereo partly specified)
		69	69	19	> 400	284	CCC1C(=O)N(S(C)(=O)=O)[C@H]2CCN(C(=O)[C@@H](NC(=O)[C@@H](NC(=O)[C@H](CC(=O)O)NC(=O)[C@H](CCC(=O)O)NC(C)=O)C(C)C)C(C)C)[C@H]12 (stereo partly specified) (Ac-EDVV-X1)
11	41						CCC1C(=O)N(S(C)(=O)=O)[C@H]2CCN(C(=O)[C@@H](N)C(C)C)[C@H]12 (stereo partly specified)
			30	22			CC[C@@H]1C(=O)N(S(C)(=O)=O)[C@H]2CCN(C(=O)[C@@H](NC(=O)OC(C)(C)C)C(C)C)[C@H]12
52			62	27	182	140	CCC1C(=O)N(S(C)(=O)=O)[C@H]2CCN(C(=O)[C@@H](NC(=O)OC(C)(C)C)C(C)C)C12 (single isomer, unassigned)
			> 400	147	216	447	CC[C@H]1C(=O)N(C(C)=O)[C@H]2CCN(C(=O)[C@@H](NC(=O)OC(C)(C)C)C(C)C)[C@H]12
21	45						CCC1C(=O)N(S(C)(=O)=O)[C@H]2CCN(C(=O)[C@@H](NC(=O)[C@@H](NC(C)=O)C(C)C)C(C)C)[C@H]12 (stereo partly specified)
